Screens as filed in PubChem.
In the library only some 1.7% were active in any assay of this set; here they are far more common.
Rpn11 inh: Rpn11 (human) deubiquitinase inhibition; human 26S proteasome, Ub4-pepOG fluorescence polarization; 20S core pre-blocked with epoxomicin; 360,000 tested, 0.59% active; inhibition, % at 20 µM; O00487; AID 588493;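 active means inhibition at 20 µM, scaled to each plate's controls, above about 33%, limit read from the data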
IDE cell activ: activators of human insulin-degrading enzyme in cells; P14735; HEK cells, FAbeta-B cleavage, fluorescence polarization; 0% vehicle, 100% cell-free pure enzyme wells; activation, % at 5.96 µM; 340,000 tested, 0.073% active; AID 493087;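 active means activation above the mean of all tested compounds plus 3 SD, set per screening campaign, cut at about 17% in these data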
HNF4A DNA FP: change in binding of human HNF4 alpha to DNA | P41235 | HNF4a-FITC DNA binding, fluorescence polarization, 1 h | activity change, % at 10 µM | 360,000 tested, 0.3% active | AID 1224865; in the data active means activity change above about 30%, passing the limit was not always enough
TPT1 inh: C. albicans TPT1 enzyme inhibition; recombinant caTPT1, FP RNA substrate dephosphorylation; inhibition, % at 5 µM; 300,000 tested, 0.81% active; AID 1962;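 active means inhibition above the mean of all tested compounds plus 3 SD, set per screening campaign, cut at about 24% in these data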
CSN deneddyl inh: inhibitors of human CSN-mediated cullin deneddylation; Q92905; Purified CSN, SCF-Nedd8-OG deneddylation, fluorescence polarization; 360,000 tested, 0.38% active; AID 651999; inhibition, % at 12.5 µM;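 active means pattern-corrected inhibition above about 35%, with an unprinted fluorescence ratio check between 0.5 and 1.5, limit read from the data, passing the limit was not always enough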
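Material: purified human Csn5 enzyme expressed in HEK293T cells / Medium: Tris buffer pH 7.5, NaCl, DTT, Tween-20, trehalose, ovalbumin / Compound dosing: 12.5 µM single point / Schedule: 90 min incubation of compound, enzyme and substrate at room temperature / Signal: fluorescence polarization of the substrate / Control set: no-enzyme wells high, enzyme-with-substrate wells low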
IDE inh: inhibits human insulin-degrading enzyme in HEK cells | AID 434962 | 320,000 tested, 0.41% active | inhibition, % at 5.59 µM | FAbetaB cleavage, fluorescence polarization | P14735;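 active means percent inhibition above the average of all tested compounds plus 3 SD, set per screening campaign, cut at about 16% in these data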;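 further: IDE supplied by intact live HEK cells; FP after avidin binding of uncleaved biotin substrate so inhibition keeps polarization high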
caTPT1 confirm: TPT1 (C. albicans) inhibition, confirmation | shares compounds with TPT1 inh | recombinant caTPT1, fluorescence polarization, RNase T1 coupled | inhibition, % at 5 µM | 2,400 tested, 74% active | AID 2149;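 active means inhibition above the primary screen limit, the mean inhibition of all tested compounds plus 3 SD, cut at about 25% in these data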
RNase T1 counter: blocks Aspergillus oryzae RNase T1, a TPT1 counter-screen. shares compounds with TPT1 inh. RNase T1 cleavage, fluorescence polarization, 1536-well. inhibition, % at 5 µM. 2,400 tested, 83% active;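 active means inhibition above the solvent-only control well mean plus 3 SD, limit set per screening run, cut at about 23% in these data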;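 further: inhibitors block cleavage so intact labeled substrate keeps polarization high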
A number is an active result; i = inactive; nt = no result shown; + = active, no number.

SMILES | Rpn11 inh | IDE cell activ | HNF4A DNA FP | TPT1 inh | CSN deneddyl inh | IDE inh | caTPT1 confirm | RNase T1 counter
Cc1noc(C)c1S(=O)(=O)N(C)C[C@@H]1OCc2cnnn2CCCC(=O)N([C@@H](C)CO)C[C@H]1C | i | nt | i | nt | i | nt | nt | nt
COc1cc([N+](=O)[O-])ccc1N/C=C/C(=O)c1cccs1 | nt | i | i | 167 | i | i | 143 | 136
COC(=O)[C@@]12C[C@@H](CC(=O)NCc3ccccc3)C(=O)N(Cc3ccc4c(c3)OCO4)C1=CCC(C)(C)C2 | nt | nt | i | nt | i | nt | nt | nt
CC[n+]1c(/C=C/N(C)c2ccccc2)oc2ccccc21 | nt | i | i | 36.2 | i | i | 48.9 | 60.9
COc1cc(CNCCCO)ccc1OCC(=O)NC(C)(C)C | i | i | i | i | i | i | nt | nt
CC(=O)OC[C@@H]1CN(Cc2ccccc2)C[C@H](n2cnc3c(NC4CC4)ncnc32)O1 | i | nt | i | nt | i | nt | nt | nt
COC(=O)Cn1c(=O)c2c(n(Cc3ccccc3)c1=O)N/C(=C/c1ccc(Br)cc1)C2=O | nt | i | i | 43 | i | i | 32 | 47
Cc1ccc(NC(=O)CN2C(=O)N/C(=C/c3cc(C)n(-c4cccc(C(=O)O)c4)c3C)C2=O)cc1 | i | i | i | nt | i | nt | nt | nt
COc1cccc(N2CCN(S(=O)(=O)c3cc4c(cc3Cl)NC(=O)CO4)CC2)c1 | i | i | i | i | i | i | nt | nt
O=C(O)C1(C(=O)O)CCC2(CCCCC2)CC1 | i | nt | i | nt | i | nt | nt | nt
O=C1S/C(=C/c2ccc(N3CCOCC3)o2)C(=O)N1Cc1c(F)cccc1Cl | nt | i | i | 139 | i | i | 177 | 162
CCC1([N+](=O)[O-])COC(c2ccc(OC)cc2)OC1 (stereo not given) | i | i | i | nt | i | nt | nt | nt
O=C(COC(=O)/C=C/c1ccccc1Cl)NC1CC1 | i | nt | i | nt | i | nt | nt | nt
CC(=O)c1ccc(Nc2ccc([N+](=O)[O-])c3nonc23)cc1 | i | i | i | 30 | i | i | 37 | 52
CC1=NCC(C)c2c1[nH]c1ccccc21 (stereo not given) | i | i | i | 56.4 | i | i | i | 27.3
CC(C)Oc1ccc(C2C(C#N)=C(N)Oc3c2oc(CO)cc3=O)cc1 (stereo not given) | i | i | i | 36 | i | i | i | i
C=CCn1c(C(CC(C)C)CC(C)O)n[nH]c1=S (stereo not given) | i | i | i | 43 | i | i | i | i
CCCCC(CCCC)=N/N=C/c1c(O)n(CC)c2cc(C3=NNC(=O)CC3)ccc12 | nt | i | i | 33.9 | i | i | i | 21.9
Cc1ccc(/C(C#N)=C\c2ccc(N3CCOCC3)o2)cc1 | nt | i | 80.5 | 121.4 | i | i | 153.8 | 147.2
COc1ccccc1N1CCN(C(=O)CC(NC(=O)c2ccccc2Cl)c2ccccc2)CC1 (stereo not given) | i | i | i | nt | i | nt | nt | nt
COC1=C/C(=C/c2c(O)c(C#N)c3ccccn23)C=CC1=O | i | i | i | 30 | i | i | i | i
COc1ccc2c(c1)cc(C(=O)N/N=C/c1c(O)c(C(=O)O)cc3ccccc13)n2C | nt | i | i | 51 | i | i | 60 | 65
O=C1NC(=O)C(=CC=Cc2ccccc2)S1 | i | nt | i | nt | i | nt | nt | nt
COc1ccc(C(=O)Nc2ccc(NC(=O)c3ccco3)cc2)cc1 | i | i | i | i | i | i | nt | nt
O=C(c1ccco1)[C@@H]1[C@@H]2C(=O)N(c3ccc(F)cc3)C(=O)[C@@H]2[C@H]2C=Cc3ccccc3N21 | i | i | i | 30 | i | i | i | 31
SMILES | Rpn11 inh | IDE cell activ | HNF4A DNA FP | TPT1 inh | CSN deneddyl inh | IDE inh | caTPT1 confirm | RNase T1 counter
C=CCn1c(C(CCCC)CC(O)COCC(C)C)n[nH]c1=S (stereo not given) | i | i | i | i | i | i | nt | nt
Cc1ccc(N2CN(Cc3ccco3)CNC2=S)c(C)c1 | i | i | i | 48 | i | i | i | i
Cc1cccc(C(=O)Oc2ccccc2/C=N/Nc2ccc([N+](=O)[O-])cc2)c1 | i | i | i | 39 | i | i | 39 | 51
O=C(COc1ccccc1[N+](=O)[O-])N/N=C/c1ccc(O)c([N+](=O)[O-])c1 | i | i | i | 61 | i | i | i | i
COCCCNC(=O)CSc1ccsc1[N+](=O)[O-] | i | i | i | i | i | i | nt | nt
CN1C/C(=C\c2ccc(N3CCOCC3)cc2)C(=O)/C(=C/c2ccc(N3CCOCC3)cc2)C1 | nt | i | i | 63 | i | i | 89 | 94
COc1cc(NC(=O)C2=C(N3CCOCC3)/C(=C\c3ccc(N(C)C)cc3)CCC2)cc(OC)c1OC | i | i | i | 32 | i | i | i | 26
Cc1ccc(CNC(=O)C2CC(=O)N(c3ccc(OCC(=O)N4CCCC4)cc3)C2)cc1 (stereo not given) | i | i | i | 31 | i | i | i | i
CC1CCN(c2c(NCc3ccc(C(=O)N4CCN(C5CCCCC5)CC4)cc3)c(=O)c2=O)CC1 | i | i | i | i | i | i | nt | nt
CC(C)c1cc(=O)oc2c3c4c(cc12)CCCN4CCC3 | i | i | i | 28.8 | i | i | 32.0 | 41.3
O=C1S/C(=C\c2ccc(N3CCOCC3)o2)C(=O)N1c1ccccc1 | nt | i | i | + | i | i | 185 | 166
COCCNC(=S)N/N=C/c1c2ccccc2cc2ccccc12 | i | i | i | 40 | i | i | 51 | 61
COc1ccccc1NS(=O)(=O)c1cc([N+](=O)[O-])ccc1N/N=C/c1sc(N2CCOCC2)nc1-c1ccccc1 | nt | i | 75 | 97 | 53 | i | 111 | 110
CCc1ccc(C2CC3C(CN2S(=O)(=O)c2ccc(C)cc2)C(=O)CC(c2ccc(CC)cc2)N3S(=O)(=O)c2ccc(C)cc2)cc1 (stereo not given) | nt | nt | i | nt | i | nt | nt | nt
Cn1cnc2ncnn2c1=S | i | nt | i | nt | i | nt | nt | nt
CCCN(CC1CC1)C(=S)Nc1ccc(C(C)=O)cc1 | i | i | i | i | i | i | nt | nt
COc1ccc(CN2C(=O)Cc3c2nc(N)c2c(N)nc(N4CCCCC4)c(C#N)c32)cc1 | nt | nt | nt | 31 | nt | i | 58 | 68
O=C(c1[nH]c(C(F)(F)F)nc1-c1ccccc1)N1CCN(CCN2CCOCC2)CC1 | i | nt | i | nt | i | nt | nt | nt
C=CCn1c(=O)/c(=C/c2ccc(C)o2)s/c1=C(/C#N)C(=O)c1ccccc1 | nt | i | i | 105.6 | 44.9 | i | 144.0 | 141.9
COC(=O)C1=CN(c2ccc(N3CCOCC3)cc2)C(N)=C(C#N)C1c1ccc(-c2ccccc2)cc1 (stereo not given) | nt | nt | i | nt | i | nt | nt | nt
